The text below walks through data of ChEMBL document CHEMBL4513216, “Probing the Open Global Health Chemical Diversity Library for Multistage-Active Starting Points for Next-Generation Antimalarials” (ACS Infect Dis, 2020).

A short description of the series: Toxicity liver stage against HepG2, at 10uM. The class given is cell-based. More on the design: test concentration 10 uM, cell line HepG2-A16-CD81EGFP. The following applies: human, HepG2-A16-CD81EGFP cells; read-out: INHIBITION
A digest of the protocol: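 Uninfected HepG2-A16-CD81EGFP cells, 3 × 10^3 per well, 1536-well, plated on prespotted compound at 10 μM final, parasite-free screening media added to match infected plates; puromycin 10 μM positive, DMSO 0.5% negative; run in parallel with 48 h PbLuc assay at 37 °C, 5% CO2; viability by CellTiter-Glo luminescence, normalized to controls.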
Consider `O=C1CO[C@H](c2ccc(NS(=O)(=O)Cc3ccccc3)cc2)[C@@H](CO)N1`, for which the cytotoxicity at 10 µM is 40.8%.
On to `COC(=O)c1cccc2nc([C@H]3CCN(Cc4ccccc4C)C3)oc12`, for which the cytotoxicity at 10 µM stood at 8.36%.
The result for `CCc1nc(-c2ccc(C(=O)N3CCC4(CC3)OCCO4)cc2)no1` reads 4.32%.
With `COc1ccc(-c2nc(C#N)c(N(C)C)o2)cc1OC`, the cytotoxicity at 10 µM was -4.91%.
On to `CN1C(=O)COc2ccc(C(=O)Cn3cnc4ccccc4c3=O)cc21`, for which the cytotoxicity at 10 µM was -0.894%.
As for `O=S(=O)(NCC1(O)CCOc2ccccc21)c1ccccc1Br` (stereo unspecified), the figure is 8.45%; as for `Cn1nc(CNC(=O)C2CCC2)cc1C1CC1`, -4.31%; as for `O=C(Cc1ccc(F)cc1)N1C[C@H]2CCN[C@H]2C1`, 2.26%.
The result for `O=C(CC1CC1)N1CCC2(CC1)CN(CCn1cccn1)C(=O)CO2` reads 1.75%; that for `Cc1nc([C@@H]2C[C@H]3CN(Cc4scnc4C)C[C@H]3O2)no1`, -127%; that for `COC[C@H]1CC[C@H]2[C@H](CCN2S(=O)(=O)Cc2ccccc2)O1`, 8.25%.
As for `CCN1C(=O)C2(CCOCC2)c2cc(NC(=O)c3csnn3)ccc21`, the figure is 0.223%; as for `COc1cccc(C(=O)N2CCc3ncnc(C)c3CC2)c1`, -12.6%.
As to `CC(C(=O)N1CCN(c2ccccc2)CC1)n1cc(Br)cn1` (stereo unspecified), the cytotoxicity at 10 µM worked out at 7.47%.
`CCn1cc(Br)c(C(=O)NCc2ccc(F)cc2)n1`: the cytotoxicity at 10 µM was -3.01%.
Regarding `CCN(CC)C(=O)c1nnn(Cc2ccccc2)c1OC`, the cytotoxicity at 10 µM is 10.3%.
The result for `Cc1nn(C)c2c(N3CCN(C(=O)C4CCC4)CC3)ncnc12` reads 1.78%; that for `Cc1nonc1CNC(=O)C(C)Oc1cccc(F)c1` (stereo unspecified), 1.22%; that for `CNc1nc(C)c(C(=O)NCC(C)(C)N2CCCCC2)s1`, 2.79%.
The result for `COCCCNS(=O)(=O)c1ccc2c(c1)NC(=O)C(C)O2` (stereo unspecified) reads 1.52%; that for `COc1cccc(C(C)N2CCN(S(=O)(=O)c3ccccc3)CC2)c1` (stereo unspecified), 5.11%.
As for `Cc1ccc(F)cc1C(=O)NCc1ccc(C(=O)O)o1`, the figure is -10.1%; as for `O=C(NCCO)Nc1ccc(Br)c(F)c1`, 1.92%; as for `CC(C)(C)OC(=O)N1CCCCC(NC(=O)CCc2cccnc2)C1` (stereo unspecified), 17.5%.
For the compound `COc1cc(CO)ccc1OCc1nc(C2CC2)no1`, the cytotoxicity at 10 µM worked out at 6.37%.
Regarding `CNC(=O)NC(=O)CN1CCc2c(Br)ccc(F)c2C1`, the cytotoxicity at 10 µM is -9.3%.
As to `COC(=O)C1CCN(C(=O)Cn2ccc(-c3ccccc3)n2)CC1`, the cytotoxicity at 10 µM is -1.22%.
For `Cn1ccc(N2CCCC(NC(=O)c3ccc(Cl)o3)C2=O)n1` (stereo unspecified), the cytotoxicity at 10 µM is -2.51%.
The result for `O=C(NS(=O)(=O)c1ccc(F)c(F)c1)c1cscn1` reads -5.64%; that for `COc1ccnc(N2CCc3ccc(OC(F)F)cc3C2)n1`, -4.32%.
In the case of `O=C(NC1CCc2cc(Cl)ccc21)C1CCN(C(=O)C2CC2)CC1` (stereo unspecified), the cytotoxicity at 10 µM is -1.43%.
As for `Cc1nc(CN2CCCN(CCCc3ccccc3)CC2)no1`, the cytotoxicity at 10 µM stood at 11.3%.
As for `CC(C)N(C)S(=O)(=O)N(C)Cc1cnn(Cc2ccccc2)c1`, the figure is 7.01%; as for `CC(=O)c1cccc(NC(=O)NCCCc2nc(C(C)C)no2)c1`, 2.16%; as for `O=C(CC1CCCN1S(=O)(=O)N1CCCCC1)c1cccs1` (stereo unspecified), 6.31%.
As for `CCSc1cc(C(=O)NCCC(=O)N(C)C)ccn1`, the figure is -5.41%.
The result for `CNC(=O)COc1ccc(-c2ccccc2)nc1` reads 1.76%; that for `CC(C)c1nnc2n1CCN(c1nn3cc(C(C)(C)C)nc3s1)C2`, 7.44%; that for `CC(=O)N1CCN(CCNS(=O)(=O)c2ccc(F)c(F)c2)CC1`, 8.81%.
With `CCN(C(c1cccnc1)c1ccc(F)c(F)c1)S(C)(=O)=O` (stereo unspecified), the cytotoxicity at 10 µM is -0.69%.
As for `CC(CCSc1ccccc1)N1CCCN(C(N)=O)CC1` (stereo unspecified), the cytotoxicity at 10 µM is -10.7%.
Take `CCS(=O)(=O)N1CCC(CSc2ccccc2)C1` (stereo unspecified): the cytotoxicity at 10 µM turned out to be 2.42%.
As for `Cc1cnn(CC2CCCCN2c2ncnc3ccccc23)c1` (stereo unspecified), the figure is 8.24%; as for `Brc1ccc(C2(CNCc3cc[nH]c3)CCOCC2)cc1`, 9.17%.
As for `CC(=O)N1CCN(C(=O)C(C)Nc2ccc3ncsc3c2)CC1` (stereo unspecified), the figure is -3.25%; as for `Cc1cccc(CNC(=O)Nc2ccc3c(c2)CCCC(=O)N3)c1`, 2.33%; as for `CNC(=O)C1CN(Cc2ccc(C#N)cc2F)c2ccccc2O1` (stereo unspecified), 9.44%.
As for `Cc1nsc(N2CCCN(c3ccc(C#N)cn3)CC2)n1`, the figure is -1.32%; as for `CN(Cc1ccccc1O)C(=O)Nc1cc(F)cc(N2CCCC2)c1`, 7.93%.
For `COCC(C)(NC(=O)c1cc(Cl)c(-n2cccc2)cc1OC)C(N)=O` (stereo unspecified), the cytotoxicity at 10 µM is -4.15%.
Regarding `O=C(NCC1CCCOC1)c1ccc(-c2cccs2)[nH]c1=O` (stereo unspecified), the cytotoxicity at 10 µM is -3.67%.
Regarding `COc1ccc(CNC(=O)NC2CCN(CC(F)F)CC2)cc1C`, the cytotoxicity at 10 µM was found to be 1.11%.
The result for `Cc1cnc(CN(Cc2ccccc2)CC(O)c2cccs2)cn1` (stereo unspecified) reads -15.4%; that for `CC(=O)N1CCC(C(=O)NCCN2CCCCC2)CC1`, -5.04%.
As for `Cc1nc(CCNC(=O)NC2CCN(c3ncccn3)CC2)cs1`, the figure is -11.8%; as for `COCCN1CC(C(=O)N(C)Cc2cc(-c3cccnc3)no2)CC1=O` (stereo unspecified), -1.99%.
The result for `O=C(CNc1cc(-c2ccccc2)nc2ccnn12)NC1CC1` reads -10.5%.
In the case of `CCn1nc(CC(C)C)cc1C(=O)N1CC(N2CCCCC2C)C1` (stereo unspecified), the cytotoxicity at 10 µM was -12.4%.
On to `CCn1nccc1C(=O)N1CCCCC1CCc1ccc(O)cc1` (stereo unspecified), for which the cytotoxicity at 10 µM turned out to be 2.62%.
With `Cc1cccc(SC2CCN(C(=O)CCNS(C)(=O)=O)CC2)c1`, the cytotoxicity at 10 µM is 1.2%.
The result for `O=C(CCc1cc2n(n1)CCCNC2)N1CCN(C2CCCC2)C(=O)C1` reads 2.68%; that for `Cc1ccc(CN2CCNC(=O)C2CC(=O)NCc2n[nH]c(C)n2)cc1` (stereo unspecified), -3.83%; that for `Cc1nc(CN2CCC(C(=O)O)(n3ccc(C(C)C)n3)CC2)co1`, -125%.
As for `CCc1nc(N)sc1C(=O)N1CCC(c2cc(O)nc(C)n2)CC1`, the figure is -2.56%; as for `CN1CC2(CCCN(Cc3cccc(CCN)c3)C2)OC1=O` (stereo unspecified), 20%.
As for `COc1ccccc1CNC(=O)CN(C)C(C)c1ccncn1` (stereo unspecified), the figure is -4.73%; as for `COc1ccc(N2CCN(C(=O)CCCc3cn[nH]c3)CC2=O)cc1`, -9.9%.
For the compound `CCC(C)N(Cc1ccncc1)Cc1ccc(-n2cccn2)cc1` (stereo unspecified), the cytotoxicity at 10 µM was -48.3%.
As for `Cn1cc(C(=O)N2CC[C@@]3(O)CCN(C(=O)C4CCCC4)C[C@H]3C2)cn1`, the figure is -138%.
As for `CCn1cc(CN2CCN(C)C3(CCC(=O)N(CC4CC4)CC3)C2)cn1` (stereo unspecified), the figure is -0.764%; as for `CCn1c(C2CCN(C(=O)c3cc(Cl)no3)CC2)nn(C)c1=O`, -10.5%.
As for `CN1CCC(CNC(=O)c2cccc(CN3CCCCCC3)c2)C1` (stereo unspecified), the figure is -5.39%; as for `COCCN(C)C[C@@H]1CN(c2cc(C)nc3ccccc23)C[C@@H]1CO`, -1.92%.
For `CC(C)Cn1cncc1CNC1CCSCC1`, the cytotoxicity at 10 µM was -4.11%.
As for `COCCC(=O)N1CCC2(CC1)CC(c1ccccc1)CN(C)C2` (stereo unspecified), the figure is -14.4%; as for `Cc1nc(CN(C)C2CCN(Cc3ccc(Cl)s3)C2)no1` (stereo unspecified), -2.84%; as for `CCc1nc(C(=O)N2CCOCC2)nn1-c1ccccc1Cl`, -9.29%.
For the compound `CC(=O)N1CCC(NC(=O)N(C)Cc2c(C)noc2C)CC1`, the cytotoxicity at 10 µM was -6.33%.
The result for `CCN(Cc1ccc2c(c1)OCO2)C(=O)c1cccnc1O` reads -9.51%; that for `CCn1cc(CN2CCCN(C(=O)c3sccc3OC)CC2)cn1`, -5.68%.
The result for `Cc1ccc(-c2nc(CN3CCN(C(=O)C4CC4)CC3)cs2)o1` reads -12.6%; that for `Cc1cnn(CC2CCCN2C(=O)c2ccc(OC(C)C)nc2)c1` (stereo unspecified), -6.13%.
As for `Cc1cccc(CN2C(=O)C[C@H]3[C@@H]2CCN3Cc2ccco2)n1`, the cytotoxicity at 10 µM was -1.39%.
Regarding `O=C(NCc1ccco1)[C@@]12CCO[C@@H]1CCN(Cc1ccccn1)C2`, the cytotoxicity at 10 µM turned out to be 0.109%.
As for `COc1ncccc1C(=O)N1C[C@@H]2COC[C@]2(CN(C)C)C1`, the cytotoxicity at 10 µM was -143%.
As for `c1cc(CNCc2ccnc(N3CCOCC3)c2)c2c(c1)OCO2`, the figure is 2.75%; as for `Cc1cccc(CN2CCOCC3(CCN(C4CCOCC4)C3)C2)n1` (stereo unspecified), -0.124%; as for `Cc1ccoc1C(=O)N1C[C@@H]2COC[C@]2(COCc2cccnc2)C1`, 5.95%.
The result for `COCCN1CC[C@@H](OC)[C@@H]1Cc1ccccc1` reads 4.9%; that for `CCS(=O)(=O)N1CC[C@@H]2[C@H](CC1)N(CC(C)C)CCS2(=O)=O`, 8.4%; that for `COc1ccc(C[C@H]2CNCC[C@@H]2OC)cc1`, 3.11%.
For the compound `c1cnc(N2CCOCC3(CN(Cc4nccs4)CCO3)C2)nc1` (stereo unspecified), the cytotoxicity at 10 µM was found to be 1.5%.
As for `COCCN1C[C@@H]2CC[C@H]1CN(Cc1nc3ccccc3n1C)C2`, the figure is -11.2%.
The result for `COCC1N(C(=O)c2ccc3c(c2)OCCCO3)C2CCC1(O)CC2` (stereo unspecified) reads -5.3%; that for `CCn1c(=O)[nH]c2cn(-c3cccc(Cl)c3)c(=O)n21`, 0.0452%.
As for `Cc1cc(C)n(CC(=O)N2C[C@H]3CC[C@@H](C2)N(CC2CCC2)C3)c(=O)n1`, the figure is 13.3%.
